# Assay results taken from ChEMBL document CHEMBL1165969, “Synthesis and cytotoxicity of novel indirubin-5-carboxamides” (Bioorg Med Chem, 2010).
# Assays:
# [1] = biological target: Cyclin-dependent kinase 2/cyclin E1 (Homo sapiens) (UniProt P24864+P24941); experiment: Inhibition of CDK2/Cyclin E assessed as residual activity at 1 uM after 80 mins by microplate scintillation counting; assay type: protein-complex assay
# [2] = biological target: Tyrosine-protein kinase Fgr (Homo sapiens) (UniProt P09769); experiment: Inhibition of FGR assessed as residual activity at 1 uM after 80 mins by microplate scintillation counting
# [3] = biological target: Vascular endothelial growth factor receptor 3 (Homo sapiens) (UniProt P35916); experiment: Inhibition of VEGFR3 assessed as residual activity at 1 uM after 80 mins by microplate scintillation counting
# Method in brief: (§1)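 Kinase profiling was outsourced to a contract laboratory as a panel of 30 protein kinases. Each compound was tested at two concentrations, and residual kinase activity was recorded.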
# [4] = biological target: Platelet-derived growth factor receptor alpha (Homo sapiens) (UniProt P16234); experiment: Inhibition of PDGFRalpha assessed as residual activity at 10 uM after 80 mins by microplate scintillation counting
# [5] = biological target: T1, Cyclin-dependent kinase 2/cyclin A (Homo sapiens) (UniProt P24941+P20248+P78396); experiment: Inhibition of CDK2/Cyclin A assessed as residual activity at 1 uM after 80 mins by microplate scintillation counting; assay type: protein-complex assay
# [6] = biological target: Aurora kinase C (Homo sapiens) (UniProt Q9UQB9); experiment: Inhibition of Aurora C assessed as residual activity at 1 uM after 80 mins by microplate scintillation counting
# [7] = biological target: Proto-oncogene tyrosine-protein kinase receptor Ret (Homo sapiens) (UniProt P07949); experiment: Inhibition of RET assessed as residual activity at 10 uM after 80 mins by microplate scintillation counting; method in brief: as §1
# [8] = biological target: Tyrosine-protein kinase ABL1 (Homo sapiens) (UniProt P00519); experiment: Inhibition of ABL1 assessed as residual activity at 10 uM after 80 mins by microplate scintillation counting
# [9] = biological target: Ribosomal protein S6 kinase beta-1 (Homo sapiens) (UniProt P23443); experiment: Inhibition of p70S6K1 assessed as residual activity at 10 uM after 80 mins by microplate scintillation counting; method in brief: as §1
# [10] = biological target: Serine/threonine-protein kinase Chk1 (Homo sapiens) (UniProt O14757); experiment: Inhibition of CHK1 assessed as residual activity at 1 uM after 80 mins by microplate scintillation counting
# [11] = biological target: Tyrosine-protein kinase JAK2 (Homo sapiens) (UniProt O60674); experiment: Inhibition of JAK2 assessed as residual activity at 1 uM after 80 mins by microplate scintillation counting
# [12] = biological target: T2, Glycogen synthase kinase-3 beta (Homo sapiens, UniProt P49841); experiment: Inhibition of GSK3-beta assessed as residual activity at 1 uM after 80 mins by microplate scintillation counting
# [13] = biological target: T2, Glycogen synthase kinase-3 beta; experiment: Inhibition of GSK3-beta assessed as inhibition of [33Pi] incorporation after 80 mins by microplate scintillation counting
# [14] = biological target: Fibroblast growth factor receptor 1 (Homo sapiens) (UniProt P11362); experiment: Inhibition of FGFR1 assessed as residual activity at 10 uM after 80 mins by microplate scintillation counting
# [15] = biological target: Serine/threonine-protein kinase Chk1 (Homo sapiens) (UniProt O14757); experiment: Inhibition of CHK1 assessed as residual activity at 10 uM after 80 mins by microplate scintillation counting
# [16] = biological target: Cyclin-dependent kinase 1/cyclin B1 (Homo sapiens) (UniProt P06493+P14635); experiment: Inhibition of CDK1/Cyclin B1 assessed as residual activity at 10 uM after 80 mins by microplate scintillation counting; assay type: protein-complex assay
# [17] = Antiproliferative activity against human LXFL 529L cells after 3 days by sulforhodamine B assay; assay type: functional, cell-based; conditions: Homo sapiens, LXFL 529L, 72 h
# Method in brief: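 Cells kept at 37 °C in humidified 5% CO2 in RPMI 1640 with 10% heat-inactivated FBS, penicillin (100 units/mL) and streptomycin, and checked for mycoplasma. Seeded, grown 24 h, then exposed to drug for 3 days in serum-containing medium. Fixed with 50% TCA solution for 1 h at 4 °C, stained with 0.4% SRB, dye eluted in 10 mM Tris pH 10.5, read at 570 nm. Growth expressed as % T/C; IC50 derived.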
# [18] = biological target: Cyclin-dependent kinase 4/cyclin D1 (Homo sapiens) (UniProt P11802+P24385); experiment: Inhibition of CDK4/Cyclin D1 assessed as residual activity at 10 uM after 80 mins by microplate scintillation counting; assay type: protein-complex assay
# [19] = biological target: Focal adhesion kinase 1 (Homo sapiens) (UniProt Q05397); experiment: Inhibition of FAK assessed as residual activity at 10 uM after 80 mins by microplate scintillation counting
# [20] = Solubility in water by spectrophotometry; assay type: physicochemical
# [21] = biological target: Cyclin-dependent kinase 5/CDK5 activator 1 (Homo sapiens) (UniProt Q00535+Q15078); experiment: Inhibition of CDK5/p35 assessed as residual activity at 10 uM after 80 mins by microplate scintillation counting; assay type: protein-complex assay
# [22] = biological target: Receptor tyrosine-protein kinase erbB-2 (Homo sapiens) (UniProt P04626); experiment: Inhibition of ERBB2 assessed as residual activity at 10 uM after 80 mins by microplate scintillation counting
# [23] = biological target: Receptor tyrosine-protein kinase erbB-2 (Homo sapiens) (UniProt P04626); experiment: Inhibition of ERBB2 assessed as residual activity at 1 uM after 80 mins by microplate scintillation counting
# [24] = biological target: Ribosomal protein S6 kinase beta-1 (Homo sapiens) (UniProt P23443); experiment: Inhibition of p70S6K1 assessed as residual activity at 1 uM after 80 mins by microplate scintillation counting; method in brief: as §1
# [25] = biological target: Aurora kinase A (Homo sapiens) (UniProt O14965); experiment: Inhibition of Aurora A assessed as residual activity at 1 uM after 80 mins by microplate scintillation counting
# [26] = biological target: Aurora kinase B (Homo sapiens) (UniProt Q96GD4); experiment: Inhibition of Aurora B assessed as residual activity at 10 uM after 80 mins by microplate scintillation counting
# [27] = biological target: Fibroblast growth factor receptor 1 (Homo sapiens) (UniProt P11362); experiment: Inhibition of FGFR1 assessed as residual activity at 1 uM after 80 mins by microplate scintillation counting
# [28] = biological target: Aurora kinase C (Homo sapiens) (UniProt Q9UQB9); experiment: Inhibition of Aurora C assessed as residual activity at 10 uM after 80 mins by microplate scintillation counting
# [29] = biological target: Serine/threonine-protein kinase B-raf (Homo sapiens) (UniProt P15056); experiment: Inhibition of B-Raf assessed as residual activity at 10 uM after 80 mins by microplate scintillation counting
# [30] = biological target: Receptor-type tyrosine-protein kinase FLT3 (Homo sapiens) (UniProt P36888); experiment: Inhibition of FLT3 assessed as residual activity at 1 uM after 80 mins by microplate scintillation counting
# [31] = biological target: Epidermal growth factor receptor (Homo sapiens) (UniProt P00533); experiment: Inhibition of EGFR assessed as residual activity at 10 uM after 80 mins by microplate scintillation counting
# [32] = biological target: Vascular endothelial growth factor receptor 2 (Homo sapiens) (UniProt P35968); experiment: Inhibition of VEGFR2 assessed as residual activity at 1 uM after 80 mins by microplate scintillation counting; method in brief: as §1
# [33] = biological target: Receptor-type tyrosine-protein kinase FLT3 (Homo sapiens) (UniProt P36888); experiment: Inhibition of FLT3 assessed as residual activity at 10 uM after 80 mins by microplate scintillation counting
# [34] = biological target: Focal adhesion kinase 1 (Homo sapiens) (UniProt Q05397); experiment: Inhibition of FAK assessed as residual activity at 1 uM after 80 mins by microplate scintillation counting
# [35] = biological target: T1, Cyclin-dependent kinase 2/cyclin A (Homo sapiens); experiment: Inhibition of CDK2/Cyclin A assessed as residual activity at 10 uM after 80 mins by microplate scintillation counting; assay type: protein-complex assay
# Chain of Ribosomal protein S6 kinase beta-1 (Homo sapiens) (P23443 whole entry, looked up): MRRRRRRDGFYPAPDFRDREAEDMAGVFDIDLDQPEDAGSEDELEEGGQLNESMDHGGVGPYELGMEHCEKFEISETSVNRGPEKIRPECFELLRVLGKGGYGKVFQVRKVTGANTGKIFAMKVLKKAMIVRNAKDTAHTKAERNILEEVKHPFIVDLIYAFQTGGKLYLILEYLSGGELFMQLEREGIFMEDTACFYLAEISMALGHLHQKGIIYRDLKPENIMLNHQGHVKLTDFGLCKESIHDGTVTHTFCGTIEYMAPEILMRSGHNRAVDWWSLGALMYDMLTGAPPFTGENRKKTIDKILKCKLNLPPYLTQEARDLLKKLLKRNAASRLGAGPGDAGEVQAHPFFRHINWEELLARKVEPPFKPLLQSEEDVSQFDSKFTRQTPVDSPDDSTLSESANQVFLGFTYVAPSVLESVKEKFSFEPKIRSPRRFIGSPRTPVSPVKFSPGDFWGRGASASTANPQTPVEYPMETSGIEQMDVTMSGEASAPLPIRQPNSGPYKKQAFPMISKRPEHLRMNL
# Chain of Focal adhesion kinase 1 (Homo sapiens) (Q05397 2-1052 limits assumed): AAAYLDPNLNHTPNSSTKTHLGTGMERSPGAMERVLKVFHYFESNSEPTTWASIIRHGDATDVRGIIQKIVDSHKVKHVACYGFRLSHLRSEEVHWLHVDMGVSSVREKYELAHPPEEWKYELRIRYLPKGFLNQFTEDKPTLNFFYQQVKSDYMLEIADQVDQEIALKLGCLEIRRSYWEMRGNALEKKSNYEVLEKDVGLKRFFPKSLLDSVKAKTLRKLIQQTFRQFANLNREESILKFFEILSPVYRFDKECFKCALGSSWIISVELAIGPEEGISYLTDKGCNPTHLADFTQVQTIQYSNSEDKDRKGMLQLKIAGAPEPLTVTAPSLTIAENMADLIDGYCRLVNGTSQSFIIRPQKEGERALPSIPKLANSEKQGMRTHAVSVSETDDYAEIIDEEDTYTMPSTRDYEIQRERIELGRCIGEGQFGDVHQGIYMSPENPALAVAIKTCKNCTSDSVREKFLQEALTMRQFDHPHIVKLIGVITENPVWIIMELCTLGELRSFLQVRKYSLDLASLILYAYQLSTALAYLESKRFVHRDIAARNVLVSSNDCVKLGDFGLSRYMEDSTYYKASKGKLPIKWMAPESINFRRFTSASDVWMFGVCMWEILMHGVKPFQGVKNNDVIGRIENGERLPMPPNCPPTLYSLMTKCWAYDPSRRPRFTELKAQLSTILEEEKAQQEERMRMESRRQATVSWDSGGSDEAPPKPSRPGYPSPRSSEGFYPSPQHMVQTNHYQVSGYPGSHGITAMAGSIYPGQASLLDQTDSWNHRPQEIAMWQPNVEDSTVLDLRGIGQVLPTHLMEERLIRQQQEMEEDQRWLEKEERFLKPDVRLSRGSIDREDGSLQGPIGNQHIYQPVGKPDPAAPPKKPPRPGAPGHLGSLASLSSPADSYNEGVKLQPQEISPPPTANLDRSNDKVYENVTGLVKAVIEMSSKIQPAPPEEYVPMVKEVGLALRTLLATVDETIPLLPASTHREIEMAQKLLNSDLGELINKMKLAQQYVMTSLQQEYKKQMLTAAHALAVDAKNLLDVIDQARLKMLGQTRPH
# Chain of Receptor-type tyrosine-protein kinase FLT3 (Homo sapiens) (P36888 whole entry): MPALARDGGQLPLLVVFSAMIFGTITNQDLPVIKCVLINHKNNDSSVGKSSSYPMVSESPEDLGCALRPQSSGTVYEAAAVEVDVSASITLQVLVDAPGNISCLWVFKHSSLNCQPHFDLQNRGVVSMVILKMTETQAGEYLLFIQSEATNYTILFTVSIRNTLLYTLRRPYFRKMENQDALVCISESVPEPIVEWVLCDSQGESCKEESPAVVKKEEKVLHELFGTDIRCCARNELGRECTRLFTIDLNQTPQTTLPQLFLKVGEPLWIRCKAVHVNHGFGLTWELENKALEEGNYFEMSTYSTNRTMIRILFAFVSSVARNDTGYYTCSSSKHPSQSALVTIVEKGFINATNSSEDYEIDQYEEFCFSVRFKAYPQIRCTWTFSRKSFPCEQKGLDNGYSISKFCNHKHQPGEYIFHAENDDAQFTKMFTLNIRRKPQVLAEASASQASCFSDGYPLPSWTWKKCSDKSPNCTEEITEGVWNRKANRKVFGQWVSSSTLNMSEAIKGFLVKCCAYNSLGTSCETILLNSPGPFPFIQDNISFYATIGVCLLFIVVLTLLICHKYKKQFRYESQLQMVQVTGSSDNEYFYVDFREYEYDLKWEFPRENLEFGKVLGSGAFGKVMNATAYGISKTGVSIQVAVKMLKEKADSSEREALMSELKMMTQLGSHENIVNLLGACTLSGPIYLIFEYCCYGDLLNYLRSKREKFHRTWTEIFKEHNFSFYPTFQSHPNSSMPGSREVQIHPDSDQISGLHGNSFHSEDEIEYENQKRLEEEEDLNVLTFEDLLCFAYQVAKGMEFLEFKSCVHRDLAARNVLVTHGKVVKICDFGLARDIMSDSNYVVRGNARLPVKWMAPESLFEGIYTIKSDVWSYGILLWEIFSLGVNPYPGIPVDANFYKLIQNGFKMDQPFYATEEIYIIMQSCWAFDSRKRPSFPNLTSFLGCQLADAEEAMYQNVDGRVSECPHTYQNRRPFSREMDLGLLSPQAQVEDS
# Chain of Receptor tyrosine-protein kinase erbB-2 (Homo sapiens) (P04626 whole entry): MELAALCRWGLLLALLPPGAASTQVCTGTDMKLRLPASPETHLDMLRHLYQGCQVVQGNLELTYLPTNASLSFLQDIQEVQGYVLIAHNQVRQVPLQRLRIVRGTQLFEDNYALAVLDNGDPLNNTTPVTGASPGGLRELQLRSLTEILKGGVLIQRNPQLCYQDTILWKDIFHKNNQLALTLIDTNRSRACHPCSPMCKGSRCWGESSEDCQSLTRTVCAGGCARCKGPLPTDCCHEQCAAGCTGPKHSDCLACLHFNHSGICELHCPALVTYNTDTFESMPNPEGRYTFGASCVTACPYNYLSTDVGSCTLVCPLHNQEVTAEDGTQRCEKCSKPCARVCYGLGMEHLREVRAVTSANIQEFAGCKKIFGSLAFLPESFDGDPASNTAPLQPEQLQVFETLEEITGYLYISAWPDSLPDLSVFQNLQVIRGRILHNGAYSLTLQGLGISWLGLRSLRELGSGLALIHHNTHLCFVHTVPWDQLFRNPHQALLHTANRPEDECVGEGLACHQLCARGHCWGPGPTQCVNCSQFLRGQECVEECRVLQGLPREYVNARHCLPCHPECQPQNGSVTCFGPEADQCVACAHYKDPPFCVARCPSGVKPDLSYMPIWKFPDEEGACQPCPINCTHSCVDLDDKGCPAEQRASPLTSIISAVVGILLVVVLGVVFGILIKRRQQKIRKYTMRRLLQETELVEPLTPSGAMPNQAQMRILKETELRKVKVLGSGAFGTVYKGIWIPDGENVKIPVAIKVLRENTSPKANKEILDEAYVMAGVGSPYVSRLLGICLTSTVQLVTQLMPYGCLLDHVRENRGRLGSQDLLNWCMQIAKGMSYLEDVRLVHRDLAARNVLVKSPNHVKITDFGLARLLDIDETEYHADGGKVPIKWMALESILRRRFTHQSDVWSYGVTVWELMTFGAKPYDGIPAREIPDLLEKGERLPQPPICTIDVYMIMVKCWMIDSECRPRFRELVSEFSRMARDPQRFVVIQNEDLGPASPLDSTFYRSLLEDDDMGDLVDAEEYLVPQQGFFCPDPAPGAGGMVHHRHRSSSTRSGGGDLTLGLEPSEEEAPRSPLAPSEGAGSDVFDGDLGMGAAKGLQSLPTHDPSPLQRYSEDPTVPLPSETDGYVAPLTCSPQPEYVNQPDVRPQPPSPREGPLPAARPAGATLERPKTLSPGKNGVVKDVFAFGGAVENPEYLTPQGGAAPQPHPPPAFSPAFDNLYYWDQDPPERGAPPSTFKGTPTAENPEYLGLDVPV
# Chain of Fibroblast growth factor receptor 1 (Homo sapiens) (P11362 22-822 limits assumed): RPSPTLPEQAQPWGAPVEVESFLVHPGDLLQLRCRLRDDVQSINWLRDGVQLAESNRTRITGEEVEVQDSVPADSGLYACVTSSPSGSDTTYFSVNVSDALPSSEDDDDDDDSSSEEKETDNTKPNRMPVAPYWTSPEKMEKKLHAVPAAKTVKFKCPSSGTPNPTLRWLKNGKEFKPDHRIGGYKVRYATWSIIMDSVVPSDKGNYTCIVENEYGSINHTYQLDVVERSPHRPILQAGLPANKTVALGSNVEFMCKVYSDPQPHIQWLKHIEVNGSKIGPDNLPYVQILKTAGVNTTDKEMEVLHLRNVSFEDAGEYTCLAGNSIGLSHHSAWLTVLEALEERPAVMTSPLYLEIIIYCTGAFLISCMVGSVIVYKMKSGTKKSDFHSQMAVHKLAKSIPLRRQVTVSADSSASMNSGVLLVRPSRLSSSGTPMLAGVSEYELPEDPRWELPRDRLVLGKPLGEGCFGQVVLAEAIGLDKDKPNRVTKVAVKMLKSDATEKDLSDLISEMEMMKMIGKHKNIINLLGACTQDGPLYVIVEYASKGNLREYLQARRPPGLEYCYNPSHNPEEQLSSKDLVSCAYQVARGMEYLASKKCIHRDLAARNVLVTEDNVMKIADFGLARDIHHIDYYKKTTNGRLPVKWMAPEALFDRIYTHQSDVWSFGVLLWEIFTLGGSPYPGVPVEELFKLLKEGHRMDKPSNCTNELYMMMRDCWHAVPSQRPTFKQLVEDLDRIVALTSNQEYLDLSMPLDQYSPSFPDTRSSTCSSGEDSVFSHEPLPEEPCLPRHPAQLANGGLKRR
# Chain of Serine/threonine-protein kinase Chk1 (Homo sapiens) (O14757 whole entry): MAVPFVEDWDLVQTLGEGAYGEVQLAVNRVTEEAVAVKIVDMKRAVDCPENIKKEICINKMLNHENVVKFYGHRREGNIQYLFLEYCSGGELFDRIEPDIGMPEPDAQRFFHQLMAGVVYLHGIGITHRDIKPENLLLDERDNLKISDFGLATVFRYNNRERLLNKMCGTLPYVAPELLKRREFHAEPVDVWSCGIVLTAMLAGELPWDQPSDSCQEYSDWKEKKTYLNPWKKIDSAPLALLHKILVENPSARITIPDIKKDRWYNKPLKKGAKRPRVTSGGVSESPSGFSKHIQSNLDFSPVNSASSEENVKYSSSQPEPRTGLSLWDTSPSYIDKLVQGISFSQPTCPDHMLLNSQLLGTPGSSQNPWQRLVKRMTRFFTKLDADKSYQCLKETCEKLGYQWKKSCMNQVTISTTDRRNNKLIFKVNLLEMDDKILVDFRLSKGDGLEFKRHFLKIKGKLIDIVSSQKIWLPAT
structure (smiles),measurement,setting,value
CN1CCN(c2ccc(NC(=O)c3ccc4c(c3)/C(=C3/Nc5ccccc5C3=O)C(=O)N4)cc2)CC1,Activity,[1],63%
same,Activity,[2],99%
same,Activity,[3],99%
same,Activity,[4],31%
same,Activity,[5],60%
same,Activity,[6],83%
same,Activity,[7],58%
same,Activity,[8],26%
same,Activity,[9],48%
same,Activity,[10],106%
same,Activity,[11],95%
same,Activity,[12],27%
same,IC50,[13],100 nM
same,Activity,[14],83%
same,Activity,[15],45%
same,Activity,[16],23%
same,IC50,[17],540 nM
same,Activity,[18],18%
same,Activity,[19],92%
same,solubility,[20],520 µg/mL
same,Activity,[21],16%
same,Activity,[22],40%
same,Activity,[23],99%
same,Activity,[24],94%
same,Activity,[25],86%
same,Activity,[26],73%
same,Activity,[27],88%
same,Activity,[28],92%
same,Activity,[29],106%
same,Activity,[30],67%
same,Activity,[31],43%
same,Activity,[32],100%
same,Activity,[33],11%
same,Activity,[34],103%
same,Activity,[35],20%
